System: Japanese patients with advanced solid tumors
Experiment: Phase 1 study: safety, tolerability, DLT and treatment-emergent adverse events
Type: in vivo, human
Summary of the method: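 Open-label single-arm dose levels of 80 or 105 mg/m2 IV were given on day 1 of 14-day cycles, with at most 6 patients per level. Adverse events were graded by CTCAE v4.03. DLTs were related events in cycle 1 meeting predefined hematologic or nonhematologic criteria. Tolerability required a cycle 1 DLT rate <33%. Primary G-CSF prophylaxis was barred during DLT evaluation; G-CSF was allowed for treatment-emergent neutropenia and as secondary prophylaxis.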

## COc1cccc(OCCCN)c1-c1cc(Nc2cnc(C#N)cn2)n[nH]1 [Prexasertib]
Total N = 12, Grade 3
  TEAE related to study treatment: Pyrexia: 0 n (%)
  TEAE related to study treatment: Rash: 0 n (%)
  TEAE related to study treatment: Rash maculopapular: 0 n (%)
  TEAE related to study treatment: SVE (supraventricular extrasystoles): 0 n (%)
  TEAE related to study treatment: Stomatitis: 0 n (%)
  TEAE related to study treatment: Thrombocytopenia: 3 (25.0) n (%)
Total N = 12, Grade 3 + 4
  TEAE related to study treatment: Anemia: 2 (16.7) n (%)
  TEAE related to study treatment: Any: 12 (100) n (%)
  TEAE related to study treatment: Atrial fibrillation: 0 n (%)
  TEAE related to study treatment: Constipation: 0 n (%)
  TEAE related to study treatment: ECG QT prolonged: 0 n (%)
  TEAE related to study treatment: Fatigue: 0 n (%)
  TEAE related to study treatment: Febrile neutropenia: 2 (16.7) n (%)
  TEAE related to study treatment: Headache: 0 n (%)
  TEAE related to study treatment: Hypocalcemia: 0 n (%)
  TEAE related to study treatment: Leukopenia: 9 (75.0) n (%)
  TEAE related to study treatment: Lung infection: 0 n (%)
  TEAE related to study treatment: Lymphocytopenia: 1 (8.3) n (%)
  TEAE related to study treatment: Nausea: 0 n (%)
  TEAE related to study treatment: Neutropenia: 10 (83.3) n (%)
  TEAE related to study treatment: Pyrexia: 0 n (%)
  TEAE related to study treatment: Rash: 0 n (%)
  TEAE related to study treatment: Rash maculopapular: 0 n (%)
  TEAE related to study treatment: SVE (supraventricular extrasystoles): 0 n (%)
  TEAE related to study treatment: Stomatitis: 0 n (%)
  TEAE related to study treatment: Thrombocytopenia: 4 (33.3) n (%)
Total N = 12, Grade 4
  TEAE related to study treatment: Anemia: 1 (8.3) n (%)
  TEAE related to study treatment: Any: 7 (58.3) n (%)
  TEAE related to study treatment: Atrial fibrillation: 0 n (%)
  TEAE related to study treatment: Constipation: 0 n (%)
  TEAE related to study treatment: ECG QT prolonged: 0 n (%)
  TEAE related to study treatment: Fatigue: 0 n (%)
  TEAE related to study treatment: Febrile neutropenia: 1 (8.3) n (%)
  TEAE related to study treatment: Headache: 0 n (%)
  TEAE related to study treatment: Hypocalcemia: 0 n (%)
  TEAE related to study treatment: Leukopenia: 4 (33.3) n (%)
  TEAE related to study treatment: Lung infection: 0 n (%)
  TEAE related to study treatment: Lymphocytopenia: 0 n (%)
  TEAE related to study treatment: Nausea: 0 n (%)
  TEAE related to study treatment: Neutropenia: 6 (50.0) n (%)
  TEAE related to study treatment: Pyrexia: 0 n (%)
  TEAE related to study treatment: Rash: 0 n (%)
  TEAE related to study treatment: Rash maculopapular: 0 n (%)
  TEAE related to study treatment: SVE (supraventricular extrasystoles): 0 n (%)
  TEAE related to study treatment: Stomatitis: 0 n (%)
  TEAE related to study treatment: Thrombocytopenia: 1 (8.3) n (%)
All 12 patients
  Frequently-reported TEAE: leukopenia: 100%
  Frequently-reported TEAE: neutropenia: 91.7%
  Frequently-reported TEAE: thrombocytopenia: 66.7%
  Nonhematologic grade 3 or 4 treatment-related TEAE: no reported nonhematologic grade 3 or 4 treatment‐related TEAE
All 12 patients (1 instance)
  Treatment-related grade 4 TEAE: anemia: 8.3%
  Treatment-related grade 4 TEAE: febrile neutropenia: 8.3%
  Treatment-related grade 4 TEAE: thrombocytopenia: 8.3%
All 12 patients (4 patients)
  Treatment-related grade 4 TEAE: leukopenia: 33.3%
All 12 patients (6 patients)
  Treatment-related grade 4 TEAE: neutropenia: 50.0%
All patients
  AE that led to treatment interruption: No patients experienced AE that led to treatment interruption
  Clinically significant cardiac toxicities or AE related to QT prolongation: No clinically significant cardiac toxicities or AE related to QT prolongation were observed
  Discontinuation of the study due to an AE: no patients discontinued the study due to an AE
  Patient deaths during the study: No patient deaths were reported
All patients (8 patients)
  Patients with at least 1 AE that led to a dose adjustment: 66.7%
All patients (Five patients)
  Patients with at least 1 AE that led to dose reduction: 41.7%
All patients (Six patients)
  Patients with at least 1 AE that led to a dose delay: 50.0%
All patients, 1 patient in each group
  Dose reduction due to febrile neutropenia: 16.7%
All patients, 2 patients in each group
  Dose delay due to neutropenia: 33.3%
Day of cycle
  Neutrophil count nadir in patients with grade 4 drug-related neutropenia: ~8 days
In most cases, transient
  Duration of grade 4 neutrophil decreases: < 5 days
Recommended dose of 105 mg/m^2, Japanese patients
  Tolerability (DLT frequency in cycle 1 <33%): confirmed
